Compound activity from PubChem.
Shown are actives, neighbours in structure and some others; about 3.5% of the full set was active somewhere.
RGS4 pot = RGS4 potentiation or activation; B-score at 10 µM; HEK293 M3R/inducible RGS4, carbachol calcium flux Fluo4; hits give low values; 310,000 tested, 0.92% active; AID 463111;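 active = B-score of the integrated calcium signal more than 4 SD below the library mean, with starting fluorescence not abnormally high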;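 also: negative B-score means reduced calcium response which marks RGS4 activation or potentiation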
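Also added: carbachol at ECmax as muscarinic agonist stimulus; Assay system: HEK293 cells with stable M3R and inducible RGS4; Timing: overnight RGS4 induction, 30 min dye load 37 °C, 20 min compound RT; Measured by: Fluo4-AM (2 µM) calcium-flux fluorescence, kinetic read.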
MrgX1 antag = antagonists of human MrgX1 receptor; Q96LB2; MRGX1-HEK293 calcium flux, Fluo-4, BAM8-22 antagonism; hits give low values; B-score at 10 µM; 310,000 tested, 1.3% active; AID 588676;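 active = calcium-response B-score plate-corrected more than 3 library SD below zero, starting fluorescence within 5 deviations, no agonist response on first addition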;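 also: peak minus trough fluorescence over baseline after final BAM8-22 challenge near maximal dose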
Target sequence (Q96LB2 whole entry, looked up): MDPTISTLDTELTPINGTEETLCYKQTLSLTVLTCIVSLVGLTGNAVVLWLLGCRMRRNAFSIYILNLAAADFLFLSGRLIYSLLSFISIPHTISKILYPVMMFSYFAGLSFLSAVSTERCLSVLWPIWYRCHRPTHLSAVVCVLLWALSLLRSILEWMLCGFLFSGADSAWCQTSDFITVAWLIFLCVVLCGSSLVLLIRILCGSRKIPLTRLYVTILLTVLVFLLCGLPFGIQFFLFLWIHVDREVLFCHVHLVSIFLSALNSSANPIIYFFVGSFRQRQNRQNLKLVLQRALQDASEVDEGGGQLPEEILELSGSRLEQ
RGS4 inh = inhibitors of human RGS4 | P49798 | HEK293 M3R/RGS4 inducible, Fluo-4 calcium flux; hits give high values; triggered by carbachol at its EC20 | B-score at 10 µM | 310,000 tested, 0.45% active | AID 463165;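 active = B-score, a plate-corrected calcium signal, over three deviations above library mean, with baseline fluorescence within five deviations of library mean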;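 also: RGS4 expression induced by doxycycline in cells with stable M3 receptor; B-score is computed from the integrated fluorescence ratio over baseline after carbachol; higher B-score means a larger calcium signal and so more RGS4 inhibition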
Target sequence (P49798 whole entry, looked up): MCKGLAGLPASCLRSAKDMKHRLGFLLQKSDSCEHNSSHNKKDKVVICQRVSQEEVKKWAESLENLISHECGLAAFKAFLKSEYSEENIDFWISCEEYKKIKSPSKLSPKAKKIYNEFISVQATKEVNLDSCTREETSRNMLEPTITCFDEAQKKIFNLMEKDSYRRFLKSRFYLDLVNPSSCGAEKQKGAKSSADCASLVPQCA
MrgX1 agonist = activates human MrgX1 receptor signaling | B-score at 10 µM | AID 588627 | Q96LB2 | 310,000 tested, 0.44% active | MrgX1-HEK293 cells, Fluo-4 calcium fluorescence, agonist mode; hits give high values;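 active = calcium response B-score plate-corrected fluorescence ratio at least 3 library SD, with starting fluorescence B-score inside 5 SD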
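Material: MrgX1-expressing HEK293 cells; input: 15,000 cells per well; doses: test compound given as first of three sequential additions; schedule: overnight plating before 1 h dye loading; technique: Fluo-4 NW calcium-flux fluorescence, kinetic read; evaluation: baseline-normalised fluorescence change ratio, B-scored; control set: plate-wise positive and negative controls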
MrgX1 allo act = human MrgX1 positive allosteric modulation, primary screen. 310,000 tested, 0.63% active. Q96LB2. B-score at 10 µM. MrgX1-HEK293, Fluo-4 calcium flux, FDSS; hits give high values;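 active = plate-corrected calcium response at least 3 library SD above typical, normal starting fluorescence, not activating the receptor alone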;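 also: compound read alongside a low EC10 to EC30 dose of BAM8-22 agonist; peak minus trough fluorescence over baseline measured at the second addition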
MrgX1 PAM conf = confirmation of human MrgX1 receptor positive allosteric modulators; AID 602413; 1,200 tested, 13% active; shares compounds with MrgX1 allo act; MrgX1-HEK293, Fluo-4 calcium fluorescence, FDSS; activation (ratio percentage), % at 10 µM;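 active = ratio at least 3 SD above the weak peptide control, stable starting fluorescence, no direct agonism earlier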;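 also: compound followed by low BAM8-22 agonist challenge near EC20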
HEK293 Ca flux = counter-screen for MrgX1 antagonists: effect in parental HEK293 cells | Fluo-4 calcium fluorescence, FDSS | shares compounds with MrgX1 antag | AID 624111 | 4,000 tested, 2% active | fluorescence ratio F(max-min)/F0 at 10 µM;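 active = duplicate-averaged calcium fluorescence ratio at least three times the standard deviation of buffer wells, a nonspecific response in parental cells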
HEK293 Ca counter = MrgX1 allosteric activator counter-screen hit in parental HEK293 cells | shares compounds with MrgX1 antag | parental HEK293 calcium flux, Fluo-4 fluorescence ratio; hits give high values | fluorescence ratio F(max-min)/F0 at 10 µM | 4,000 tested, 0.4% active;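 active = calcium fluorescence ratio, averaged over duplicates, at least 3 SD of the buffer-well ratio, meaning a nonspecific response in receptor-free cells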;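 also: untransfected parental HEK293 lacking MrgX1 used as counterscreen for MrgX1 allosteric activators; fluorescence change taken during the second addition on a kinetic imager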
HEK293 Ca cntr2 = counter-screen for MrgX1 activators: effect in parental HEK293 cells; shares compounds with MrgX1 antag; Fluo-4 calcium fluorescence (FDSS); hits give high values; fluorescence ratio F(max-min)/F0 at 10 µM; AID 624115; 4,000 tested, 8.7% active;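 active = calcium fluorescence ratio at least three times the spread of buffer wells, meaning a non-specific response in parental cells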
Large screens that a line does not name were inactive (follow-up assays come after a bar, where shown).

CCOCCCNC(=O)CN1C(=O)COc2ccc(S(=O)(=O)N3CC(C)CC(C)C3)cc21 (stereo not given)	none
COc1ccc(OC(C)c2ccc(C#N)c(=O)[nH]2)cc1 (stereo not given)	none
CC(NS(=O)(=O)/C=C/c1ccccc1)C(=O)O (stereo not given)	MrgX1 allo act 10.4 | MrgX1 PAM conf inactive | HEK293 Ca flux inactive | HEK293 Ca counter inactive | HEK293 Ca cntr2 inactive
CCOC(=O)c1c(-c2ccc(F)cc2)csc1NC(=O)C1CCCO1 (stereo not given)	MrgX1 allo act 11 | MrgX1 PAM conf inactive | HEK293 Ca flux inactive | HEK293 Ca counter inactive | HEK293 Ca cntr2 inactive
CCOC(=O)c1c(CN(CC)CC)n(C)c2cc(Br)c(O)cc12	MrgX1 allo act 6.9 | MrgX1 PAM conf inactive | HEK293 Ca flux inactive | HEK293 Ca counter inactive | HEK293 Ca cntr2 inactive
COC(=O)CC1COc2ccccc2N1C(=O)c1ccc(OC)cc1 (stereo not given)	none
O=Cc1cn(CCC(=O)O)nc1-c1cccc(Cl)c1	none
Cc1nn(C)cc1C(C)NCc1c(C(=O)N2CCCCCCC2)nc2ccc(Cl)cn12 (stereo not given)	none
CN(Cc1ccc(N(C)C)cc1)C(=O)c1cc2ccccc2o1	MrgX1 allo act 12.4 | MrgX1 PAM conf 8.2% | HEK293 Ca flux inactive | HEK293 Ca counter inactive | HEK293 Ca cntr2 inactive
O=C(COC(=O)C12CC3CC(CC(C3)C1)C2)Nc1ccccc1F	MrgX1 allo act 13 | MrgX1 PAM conf inactive | HEK293 Ca flux inactive | HEK293 Ca counter inactive | HEK293 Ca cntr2 inactive
Cc1cc(C)n(-c2ccc(C(=O)NC3CCCCC3)cc2)n1	MrgX1 allo act 9.8 | MrgX1 PAM conf inactive | HEK293 Ca flux inactive | HEK293 Ca counter inactive | HEK293 Ca cntr2 inactive
COc1ccc(-c2[nH]ncc2-c2ccc3c(c2)OCCO3)c(O)c1	MrgX1 allo act 8 (no result: RGS4 pot, RGS4 inh) | MrgX1 PAM conf inactive | HEK293 Ca flux inactive | HEK293 Ca counter inactive | HEK293 Ca cntr2 inactive
O=C1NC(Cc2ccccc2)C(=O)Nc2ccc(Br)cc21 (stereo not given)	MrgX1 allo act 9.1 | MrgX1 PAM conf inactive | HEK293 Ca flux inactive | HEK293 Ca counter inactive | HEK293 Ca cntr2 inactive
Cc1nn(-c2ccccc2)c2[nH]c(=O)c(CNCc3ccc4c(c3)OCO4)cc12	none
Oc1ccc(Oc2ncc(Cl)cc2Cl)cc1	MrgX1 allo act 8.8 | MrgX1 PAM conf inactive | HEK293 Ca flux inactive | HEK293 Ca counter inactive | HEK293 Ca cntr2 inactive
CCCCS(=O)(=O)/C=C\C1C2C=CC(C2)C1S(=O)(=O)CCCC (stereo not given)	none
CCSc1nc2c(c(=O)[nH]1)C(c1cccnc1)C(C(=O)OC)=C(C)N2 (stereo not given)	MrgX1 allo act 8.53 | MrgX1 PAM conf inactive | HEK293 Ca flux inactive | HEK293 Ca counter inactive | HEK293 Ca cntr2 inactive
Cc1cc(C)cc(OCC(=O)OCC(=O)NC2CCCCCCC2)c1	none
COc1ccc(CC(=O)Nc2cc(=O)n(C)c(=O)n2C)cc1OC	MrgX1 allo act 6.6 | MrgX1 PAM conf inactive | HEK293 Ca flux inactive | HEK293 Ca counter inactive | HEK293 Ca cntr2 inactive
CCNC(=O)COC(=O)/C=C/c1ccccc1[N+](=O)[O-]	none
COc1ccc(CC(=O)N2CCC(c3ccccc3)C2)cc1 (stereo not given)	MrgX1 allo act 8 | MrgX1 PAM conf inactive | HEK293 Ca flux inactive | HEK293 Ca counter inactive | HEK293 Ca cntr2 inactive
Nc1nc2n(n1)C(c1cccc(Cl)c1)CC(c1ccc(F)cc1)N2 (stereo not given)	MrgX1 allo act 9.7 | MrgX1 PAM conf inactive | HEK293 Ca flux inactive | HEK293 Ca counter inactive | HEK293 Ca cntr2 inactive
Cc1nn(-c2ccc(N3CCCCC3)nn2)c(C)c1CCC(=O)Nc1cc(F)ccc1F	MrgX1 allo act 7.8 | MrgX1 PAM conf inactive | HEK293 Ca flux inactive | HEK293 Ca counter inactive | HEK293 Ca cntr2 inactive
CCN1CCCC1CNCc1cccc(OC)c1OCc1ccccc1 (stereo not given)	none
